{
  "source": "paper PMC10515777",
  "about": "(bioRxiv, 2024)",
  "key": {"WT CFTR": {"target": "WT CFTR (Homo sapiens, UniProt P13569)", "sequence (P13569 whole entry, the tested form may be a part)": "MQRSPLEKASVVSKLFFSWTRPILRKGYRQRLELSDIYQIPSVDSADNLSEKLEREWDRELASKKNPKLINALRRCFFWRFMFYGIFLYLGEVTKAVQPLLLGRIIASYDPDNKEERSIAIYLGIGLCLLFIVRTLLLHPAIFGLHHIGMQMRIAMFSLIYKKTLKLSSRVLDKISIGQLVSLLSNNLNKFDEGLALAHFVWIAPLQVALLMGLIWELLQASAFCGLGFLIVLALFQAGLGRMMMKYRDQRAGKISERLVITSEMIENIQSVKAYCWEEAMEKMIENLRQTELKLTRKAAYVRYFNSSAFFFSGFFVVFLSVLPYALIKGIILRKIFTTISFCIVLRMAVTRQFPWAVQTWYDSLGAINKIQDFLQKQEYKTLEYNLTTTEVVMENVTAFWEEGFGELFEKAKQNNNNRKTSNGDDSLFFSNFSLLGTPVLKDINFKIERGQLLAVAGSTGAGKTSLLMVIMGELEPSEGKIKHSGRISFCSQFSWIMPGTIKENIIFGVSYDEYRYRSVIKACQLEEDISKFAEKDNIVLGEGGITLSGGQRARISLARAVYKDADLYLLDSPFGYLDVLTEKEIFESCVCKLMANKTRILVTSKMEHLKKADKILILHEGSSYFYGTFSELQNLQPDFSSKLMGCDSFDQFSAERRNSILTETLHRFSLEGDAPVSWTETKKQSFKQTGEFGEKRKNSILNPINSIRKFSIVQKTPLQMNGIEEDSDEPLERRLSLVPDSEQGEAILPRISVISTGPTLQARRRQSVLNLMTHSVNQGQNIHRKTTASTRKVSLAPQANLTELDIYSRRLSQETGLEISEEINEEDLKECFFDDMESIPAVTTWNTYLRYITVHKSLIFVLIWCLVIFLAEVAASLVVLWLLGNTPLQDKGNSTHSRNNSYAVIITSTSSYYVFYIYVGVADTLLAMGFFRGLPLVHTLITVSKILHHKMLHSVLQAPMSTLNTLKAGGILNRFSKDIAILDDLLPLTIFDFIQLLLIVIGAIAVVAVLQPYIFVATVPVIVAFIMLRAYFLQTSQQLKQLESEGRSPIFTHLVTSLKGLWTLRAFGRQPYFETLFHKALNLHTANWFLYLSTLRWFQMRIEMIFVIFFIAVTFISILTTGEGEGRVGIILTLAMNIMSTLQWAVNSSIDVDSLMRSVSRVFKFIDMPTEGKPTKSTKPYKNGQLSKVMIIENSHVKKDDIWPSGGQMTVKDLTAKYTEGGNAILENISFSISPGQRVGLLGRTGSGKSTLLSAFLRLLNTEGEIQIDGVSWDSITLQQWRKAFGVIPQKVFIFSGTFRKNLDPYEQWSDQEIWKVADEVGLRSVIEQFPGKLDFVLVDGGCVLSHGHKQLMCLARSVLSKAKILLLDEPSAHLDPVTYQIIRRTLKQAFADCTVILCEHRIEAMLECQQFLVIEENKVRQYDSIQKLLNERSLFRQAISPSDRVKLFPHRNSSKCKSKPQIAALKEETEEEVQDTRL", "assay": "Inside-out patch clamp recording of macroscopic currents, WT CFTR", "type": "biochemical", "conditions": "for change of CFTR currents: enantiomers perfused at 100 M, inside-out patches, 3 mM ATP", "in_short": "(§1)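 WT, S308A or Y304A CFTR (mutants made by site-directed mutagenesis), C-terminally GFP-tagged in BacMam vector, transfected into CHO cells, then 2% FBS at 30 °C for 2 days. Excised inside-out patches were phosphorylated with 25 units/ml PKA plus 3 mM ATP and held at −30 mV, 25 °C, pH 7.4 NMDG solutions. Fold stimulation is the current ratio with/without perfused compound. Dose-response currents were normalized to pre-titration ATP current and fitted for EC50. Means ± SE of patches.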"}, "S308A CFTR": {"target": "S308A CFTR (Homo sapiens, UniProt P13569, S308A)", "sequence (P13569 whole entry S308A)": "as the sequence (P13569 whole entry, the tested form may be a part) above, with S308A counted along it", "assay": "Inside-out patch clamp recording, S308A CFTR", "type": "biochemical", "conditions": "inside-out patches, 3 mM ATP", "in_short": "as §1"}, "Y304A CFTR": {"target": "Y304A CFTR (Homo sapiens, UniProt P13569, Y304A)", "sequence (P13569 whole entry Y304A)": "as the sequence (P13569 whole entry, the tested form may be a part) above, with Y304A counted along it", "assay": "Inside-out patch clamp recording, Y304A CFTR", "type": "biochemical", "conditions": "inside-out patches, 3 mM ATP", "in_short": "as §1"}, "[1]": {"conditions": "ref [8]; cited from earlier work"}, "[2]": {"conditions": "ref [9],[10]; cited from earlier work"}},
  "data": [
    {"compound": "C[C@H](COc1ccccc1)C(=O)n1nc(N)c2ccc(F)cc21", "note": "[(R)-’853, (R)-1-(3-Amino-6-fluoro-1H-indazol-1-yl)-2-methyl-3-phenoxypropan-1-one]", "values": [
      {"measurement": "change of CFTR currents", "setting": "WT CFTR", "result": 0.89, "unit": "fold"}
    ]},
    {"compound": "C[C@@H](COc1ccccc1)C(=O)n1nc(N)c2ccc(F)cc21", "note": "[(S)-’853, (S)-1-(3-Amino-6-fluoro-1H-indazol-1-yl)-2-methyl-3-phenoxypropan-1-one]", "values": [
      {"measurement": "EC50", "setting": "WT CFTR", "result": "2100 ± 900", "unit": "nM"},
      {"measurement": "change of CFTR currents", "setting": "WT CFTR", "result": 1.5, "unit": "fold"},
      {"measurement": "effect of alanine substitution S308A on compound activity", "setting": "S308A CFTR", "result": "abolished the potentiating effect"},
      {"measurement": "effect of alanine substitution Y304A on compound activity", "setting": "Y304A CFTR", "result": "abolished the potentiating effect"}
    ]},
    {"compound": "C[C@H](COc1ccccc1)C(=O)n1nc(N)c2ccc(C(N)=O)cc21", "note": "[Compound I1422, (R)-3-Amino-1-(2-methyl-3-phenoxypropanoyl)-1H-indazole-6-carboxamide]", "values": [
      {"measurement": "IC50", "setting": "WT CFTR", "result": 41000, "unit": "nM"}
    ]},
    {"compound": "C[C@@H](COc1ccccc1)C(=O)n1nc(N)c2ccc(CO)cc21", "note": "[Compound I1408, (S)-1-(3-Amino-6-(hydroxymethyl)-1H-indazol-1-yl)-2-methyl-3-phenoxypropan-1-one]", "values": [
      {"measurement": "EC50", "setting": "WT CFTR", "result": "93 ± 42", "unit": "nM"}
    ]},
    {"compound": "CC(C)(C)c1cc(C(C)(C)C)c(NC(=O)c2c[nH]c3ccccc3c2=O)cc1O", "note": "[Ivacaftor, N-(2,4-di-tert-butyl-5-hydroxyphenyl)-4-oxo-1,4-dihydroquinoline-3-carboxamide]", "values": [
      {"measurement": "water solubility", "setting": "[1]", "result": "< 0.05", "unit": "µg/mL"},
      {"measurement": "bound to plasma proteins", "setting": "[2]", "result": 99, "unit": "%"}
    ]},
    {"compound": "C[C@@H](COc1ccc(F)cc1)C(=O)n1nc(N)c2ccc(F)cc21", "note": "[(S)-SX263, (S)-1-(3-Amino-6-fluoro-1H-indazol-1-yl)-3-(4-fluorophenoxy)-2-methylpropan-1-one]", "values": [
      {"measurement": "EC50", "setting": "WT CFTR", "result": "136 ± 60", "unit": "nM"}
    ]},
    {"compound": "C[C@H](COc1ccccc1)C(=O)n1ncc2ccc(C(N)=O)cc21", "note": "[Compound I1412, (R)-1-(2-Methyl-3-phenoxypropanoyl)-1H-indazole-6-carboxamide]", "values": [
      {"measurement": "IC50", "setting": "WT CFTR", "result": 21000, "unit": "nM"},
      {"measurement": "effect of alanine substitution S308A on compound activity", "setting": "S308A CFTR", "result": "eliminated the activity"},
      {"measurement": "effect of alanine substitution Y304A on compound activity", "setting": "Y304A CFTR", "result": "eliminated the activity"}
    ]}
  ]
}
